Data from ChEMBL document CHEMBL4842317, “Discovery of novel 3-hydroxyandrosta-5,7-Diene-17-Carboxylic acid derivatives as anti-inflammatory bowel diseases (IBD) agents” (Eur J Med Chem, 2021).
Values belong to the compound of their own block, whether it stands above or below them. Activity calls are given as the source filed them. The calls are words filed in the database; no cut-off is given here.

What was measured:
[1] = tested on: RAW264.7; assay: Antiinflammatory activity against mouse RAW264.7 cells assessed as inhibition of LPS-induced NO production measured after 24 hrs by Griess assay; format: functional, cell-based; conditions: RAW264.7, 24 h
Summary of the method: (§1)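 RAW 264.7 cells (1 × 10^5 cells/mL) are cultured 24 h, stimulated with LPS (100 ng/mL final), and treated with compounds from 100 μM downward for 24 h in DMEM with 10% FBS. Medium nitrite is measured by Griess reaction (sulfanilamide, naphthylethylenediamine, phosphoric acid, 10 min, room temperature, dark). Mean + SD from three independent experiments.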

[2] = tested on: RAW264.7; assay: Cytotoxicity against mouse RAW264.7 cells assessed as reduction in cell viability at 3 to 100 uM incubated for 24 hrs in presence of LPS by MTT assay; format: cell-based; conditions: raw264.7, 24 h, dose 3-100 µM
Summary of the method: (§2)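 RAW 264.7 cells are seeded at 1.0 × 10^4 per well and incubated overnight. Compounds are added at concentrations from 100 μM downward, with or without LPS (100 ng/mL), for 24 h. MTT (0.5 mg/mL) is added for 4 h and the formazan is dissolved in DMSO for the read-out.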

[3] = tested on: RAW264.7; assay: Antiinflammatory activity against mouse RAW264.7 cells assessed as inhibition of LPS-induced NO production at 20 uM after 24 hrs by Griess assay; format: functional; summary of the method: as §1
[4] = tested on: RAW264.7; assay: Cytotoxicity against mouse RAW264.7 cells assessed as reduction in cell viability at 3 to 100 uM incubated for 24 hrs by MTT assay; format: cell-based; conditions: raw264.7, 24 h, dose 3-100 µM; summary of the method: as §2
[5] = tested on: RAW264.7; assay: Antiinflammatory activity against mouse RAW264.7 cells assessed as inhibition of LPS-induced iNOS mRNA expression at 20 uM incubated for 8 hrs in presence of LPS by qRT-PCR analysis; format: functional, cell-based
Summary of the method: (§3)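 RAW 264.7 cells are grown 12 h in six-well plates, then exposed to LPS (100 ng/ml) plus compound for 8 h. Reverse transcription is followed by SYBR Green qPCR with GAPDH as internal control. Relative expression is calculated by 2^-ΔΔCT versus the untreated control. Mean + SD from three independent experiments.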

[6] = tested on: RAW264.7; assay: Antiinflammatory activity against mouse RAW264.7 cells assessed as inhibition of LPS-induced COX2 mRNA expression at 20 uM incubated for 8 hrs in presence of LPS by qRT-PCR analysis; format: functional, cell-based; summary of the method: as §3
[7] = tested on: RAW264.7; assay: Antiinflammatory activity against mouse RAW264.7 cells assessed as decrease in LPS-induced IL-1beta mRNA expression at 20 uM in presence of LPS by qRT-PCR analysis; format: functional, cell-based; summary of the method: as §3
[8] = tested on: RAW264.7; assay: Antiinflammatory activity against mouse RAW264.7 cells assessed as decrease in LPS-induced IL-6 mRNA expression at 20 uM in presence of LPS by qRT-PCR analysis; format: functional, cell-based; summary of the method: as §3
[9] = tested on: RAW264.7; assay: Antiinflammatory activity against mouse RAW264.7 cells assessed as decrease in LPS-induced TNF-alpha mRNA expression at 20 uM in presence of LPS by qRT-PCR analysis; format: functional, cell-based; summary of the method: as §3
[10] = tested on: RAW264.7; assay: Antiinflammatory activity against mouse RAW264.7 cells assessed as inhibition of LPS-induced MCP-1 mRNA expression at 20 uM in presence of LPS by qRT-PCR analysis; format: functional, cell-based; summary of the method: as §3
[11] = tested on: RAW264.7; assay: Antiinflammatory activity against mouse RAW264.7 cells assessed as decrease in LPS-induced NF-kappB mRNA expression at 20 uM in presence of LPS by qRT-PCR analysis; format: functional, cell-based; summary of the method: as §3

Compound: C[C@]12CC[C@H]3[C@@H](CC=C4C[C@@H](O)CC[C@@]43C)[C@@H]1CC[C@@H]2C(=O)NC1CC1
IC50 [1]: > 20 µM
Activity [2]: Non-Toxic
inhibition at 20 µM [3]: 40.5%
Activity [4]: Non-Toxic

Compound: C[C@]12CC[C@H]3[C@@H](CC=C4C[C@@H](O)CC[C@@]43C)[C@@H]1CC[C@@H]2C(=O)NCCO
IC50 [1]: > 20 µM
Activity [2]: Non-Toxic
inhibition at 20 µM [3]: 41.1%
Activity [4]: Non-Toxic

Compound: C[C@]12CC[C@H]3[C@@H](CC=C4C[C@@H](O)CC[C@@]43C)[C@@H]1CC[C@@H]2C(=O)Nc1n[nH]cc1C#N
IC50 [1]: > 20 µM
Activity [2]: Non-Toxic
inhibition at 20 µM [3]: 24.9%
Activity [4]: Non-Toxic

Compound: CCOC(=O)[C@H]1CC[C@H]2C3=CC=C4C[C@@H](O)CC[C@]4(C)[C@H]3CC[C@]12C
IC50 [1]: > 20 µM
Activity [2]: Non-Toxic
inhibition at 20 µM [3]: 11.3%
Activity [4]: Non-Toxic

Compound: CC(C)NC(=O)[C@H]1CC[C@H]2[C@@H]3CC=C4C[C@@H](O)CC[C@]4(C)[C@H]3CC[C@]12C
IC50 [1]: > 20 µM
Activity [2]: Non-Toxic
inhibition at 20 µM [3]: 7.84%
Activity [4]: Non-Toxic

Compound: Cc1ccn(C(=O)[C@H]2CC[C@H]3[C@@H]4CC=C5C[C@@H](O)CC[C@]5(C)[C@H]4CC[C@]23C)n1
IC50 [1]: > 20 µM
Activity [2]: Non-Toxic
inhibition at 20 µM [3]: 35.8%
Activity [4]: Non-Toxic

Compound: CCN(CC)C(=O)[C@H]1CC[C@H]2[C@@H]3CC=C4C[C@@H](O)CC[C@]4(C)[C@H]3CC[C@]12C
IC50 [1]: > 20 µM
Activity [2]: Non-Toxic
inhibition at 20 µM [3]: 25.5%
Activity [4]: Non-Toxic

Compound: COC(=O)[C@H]1CC[C@H]2C3=CC=C4C[C@@H](O)CC[C@]4(C)[C@H]3CC[C@]12C
IC50 [1]: > 20 µM
Activity [2]: Non-Toxic
inhibition at 20 µM [3]: 21.8%
Activity [4]: Non-Toxic

Compound: CCCCNC(=O)[C@H]1CC[C@H]2[C@@H]3CC=C4C[C@@H](O)CC[C@]4(C)[C@H]3CC[C@]12C
IC50 [1]: > 20 µM
Activity [2]: Non-Toxic
inhibition at 20 µM [3]: 44.4%
Activity [4]: Non-Toxic

Compound: C[C@]12CC[C@H]3[C@@H](CC=C4C[C@@H](O)CC[C@@]43C)[C@@H]1CC[C@@H]2C(=O)NC1CCCCC1
IC50 [1]: > 20 µM
Activity [2]: Non-Toxic
inhibition at 20 µM [3]: 47.8%
Activity [4]: Non-Toxic

Compound: CC(C)(O)CNC(=O)[C@H]1CC[C@H]2[C@@H]3CC=C4C[C@@H](O)CC[C@]4(C)[C@H]3CC[C@]12C
IC50 [1]: > 20 µM
Activity [2]: Non-Toxic
inhibition at 20 µM [3]: 38.8%
Activity [4]: Non-Toxic

Compound: CCCC[C@](C)(O)[C@H]1CC[C@H]2C3=CC=C4C[C@@H](O)CC[C@]4(C)[C@H]3CC[C@@]21C
IC50 [1]: > 20 µM
Activity [2]: Non-Toxic
inhibition at 20 µM [3]: 28.8%
Activity [4]: Non-Toxic

Compound: C[C@]12CC[C@H]3[C@@H](CC=C4C[C@@H](O)CC[C@@]43C)[C@@H]1CC[C@@H]2C(=O)N1CCCCC1
IC50 [1]: > 20 µM
Activity [2]: Non-Toxic
inhibition at 20 µM [3]: 37.4%
Activity [4]: Non-Toxic

Compound: C[C@]12CC[C@H]3[C@@H](CC=C4C[C@@H](O)CC[C@@]43C)[C@@H]1CC[C@@H]2C(=O)NCCCn1ccnc1
IC50 [1]: > 20 µM
Activity [2]: Non-Toxic
inhibition at 20 µM [3]: 50.4%
Activity [4]: Non-Toxic

More lines, main results first:

IC50 [1]: > 20 µM
Compound: CC(=O)NCCNC(=O)[C@H]1CC[C@H]2[C@@H]3CC=C4C[C@@H](O)CC[C@]4(C)[C@H]3CC[C@]12C
Activity [2]: Non-Toxic
inhibition at 20 µM [3]: 16.1%
Activity [4]: Non-Toxic

IC50 [1]: > 20 µM
Compound: CCC[C@](C)(O)[C@H]1CC[C@H]2C3=CC=C4C[C@@H](O)CC[C@]4(C)[C@H]3CC[C@@]21C
Activity [2]: Non-Toxic
inhibition at 20 µM [3]: 55.3%
Activity [4]: Non-Toxic

IC50 [1]: > 20 µM
Compound: C[C@]12CC[C@H]3[C@@H](CC=C4C[C@@H](O)CC[C@@]43C)[C@@H]1CC[C@@H]2C(=O)NCCN1CCOCC1
Activity [2]: Non-Toxic
inhibition at 20 µM [3]: 36.4%
Activity [4]: Non-Toxic

IC50 [1]: > 20 µM
Compound: CCCCOC(=O)[C@H]1CC[C@H]2C3=CC=C4C[C@@H](O)CC[C@]4(C)[C@H]3CC[C@]12C
Activity [2]: Non-Toxic
inhibition at 20 µM [3]: 37.8%
Activity [4]: Non-Toxic

IC50 [1]: > 20 µM
Compound: C[C@]12CC[C@H]3[C@@H](CC=C4C[C@@H](O)CC[C@@]43C)[C@@H]1CC[C@@H]2C(=O)NCCc1ccccc1
Activity [2]: Non-Toxic
inhibition at 20 µM [3]: 45.4%
Activity [4]: Non-Toxic

IC50 [1]: 11.3 µM
Compound: CC(C)CCNC(=O)[C@H]1CC[C@H]2[C@@H]3CC=C4C[C@@H](O)CC[C@]4(C)[C@H]3CC[C@]12C
Activity [2]: Non-Toxic
inhibition at 20 µM [3]: 59.2%
Activity [4]: Non-Toxic

IC50 [1]: 21.2 µM
Compound: C[C@]12CC[C@H]3[C@@H](CC=C4C[C@@H](O)CC[C@@]43C)[C@@H]1CC[C@@H]2C(=O)NCCc1cccs1
Activity [2]: Non-Toxic
inhibition at 20 µM [3]: 55.6%
Activity [4]: Non-Toxic

IC50 [1]: 31.3 µM
Compound: C[C@]12CC[C@H]3[C@@H](CC=C4C[C@@H](O)CC[C@@]43C)[C@@H]1CC[C@@H]2C(=O)NCCN1CCCC1
Activity [2]: Non-Toxic
inhibition at 20 µM [3]: 50.4%
Activity [4]: Non-Toxic

IC50 [1]: 15.6 µM
Compound: CCCNC(=O)[C@H]1CC[C@H]2[C@@H]3CC=C4C[C@@H](O)CC[C@]4(C)[C@H]3CC[C@]12C
Activity [2]: Non-Toxic
inhibition at 20 µM [3]: 72.8%
Activity [4]: Non-Toxic
Activity [5]: inactive
Activity [6]: Active
Activity [7]: inactive
Activity [8]: inactive
Activity [9]: inactive
Activity [10]: Active
Activity [11]: Active

IC50 [1]: 27 µM
Compound: CC[C@](C)(O)[C@H]1CC[C@H]2C3=CC=C4C[C@@H](O)CC[C@]4(C)[C@H]3CC[C@@]21C
Activity [2]: Non-Toxic
inhibition at 20 µM [3]: 52.5%
Activity [4]: Non-Toxic

IC50 [1]: 9.02 µM
Compound: CCCOC(=O)[C@H]1CC[C@H]2C3=CC=C4C[C@@H](O)CC[C@]4(C)[C@H]3CC[C@]12C
Activity [2]: Non-Toxic
inhibition at 20 µM [3]: 89.4%
Activity [4]: Non-Toxic
Activity [5]: Active
Activity [6]: Active
Activity [7]: Active
Activity [8]: Active
Activity [9]: Active
Activity [10]: Active
Activity [11]: Active
